# Laboratory results: ChEMBL document CHEMBL1124531, “Intercalating agents with covalent bond forming capability. A novel type of potential anticancer agents. 2. Derivatives of chrysophanol and emodin” (1989)
# What was measured:
# Nucleic Acid [1] = assay: Inhibitory activity against [3H]TdR incorporation into DNA in HL-60 cells during the initial 30-min period.; assay type: functional, cell-based; details: Homo sapiens
# Summary of the method: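 HL-60 cells (2.5 × 10^6/mL) preincubated 15 min with compound at four to six concentrations in 0.2% DMSO, then pulsed with [3H-methyl]TdR (1 μCi, 0.15 nmol/mL) for 30 min; radioactivity in isolated DNA fraction counted; compound-free DMSO control as reference.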
# HL-60 = assay: Inhibitory activity against human acute promyelocytic leukemia cells(HL-60) cell growth on 72 hr of exposure of the compound.; assay type: functional; details: HL-60, 72 h, read-out: ID50 (the source's name)
# Nucleic Acid [2] = assay: Ratio for human acute promyelocytic leukemia cells(HL-60) cell growth inhibition and [3H]TdR incorporation into DNA in HL-60 cells; assay type: functional, cell-based
# L1210 = assay: Inhibitory activity against murine L1210 leukemic cell growth; assay type: functional; details: Mus musculus, read-out: ID50 (the source's name)
Structure (SMILES),ID50 (Nucleic Acid [1]) [µM],IC50 (HL-60) [µM],Ratio (Nucleic Acid [2]),IC50 (L1210) [µM]
COc1cc(O)c2c(c1)C(=O)c1cc(CBr)cc(OC)c1C2=O,70,1.7,41,0.068
COc1cc(OC)c2c(c1)C(=O)c1cc(C(Br)Br)cc(OC)c1C2=O,58,6,9.7,41
CCN(CC)Cc1cc(OC)c2c(c1)C(=O)c1cc(OC)cc(O)c1C2=O,180,6.7,26.9,6.9
O=C1c2cccc(O)c2C(=O)c2c(O)cc(CNCCCO)cc21,16,3.2,5,0.67
O=C1c2cccc(O)c2C(=O)c2c(O)cc(C(Br)Br)cc21,39,2.5,15.6,0.44
CCCCNCc1cc(O)c2c(c1)C(=O)c1cccc(O)c1C2=O,25,4.1,6.1,4.6
COc1cccc2c1C(=O)c1c(OC)cc(CN(CCCl)CCCl)cc1C2=O,14,1.8,7.8,13
NCc1cc(O)c2c(c1)C(=O)c1cccc(O)c1C2=O,25,11,2.3,8.5
COc1cc(O)c2c(c1)C(=O)c1cc(CN(CCCl)CCCl)cc(O)c1C2=O,12,0.61,19.7,–
CCN(CC)Cc1cc(OC)c2c(c1)C(=O)c1cccc(OC)c1C2=O,19,30,6.3,130
COc1cc(O)c2c(c1)C(=O)c1cc(CN(CCO)CCO)cc(O)c1C2=O,45,6.6,5.2,14
COc1cccc2c1C(=O)c1c(OC)cc(CNCCO)cc1C2=O,46,55,0.84,140
O=C1c2cccc(O)c2C(=O)c2c(O)cc(CNCCCl)cc21,39,7.5,5.2,7.1
CCNCc1cc(OC)c2c(c1)C(=O)c1cccc(OC)c1C2=O,29,48,0.6,1.2
COc1cc(CN(CCO)CCO)cc2c1C(=O)c1c(O)cccc1C2=O,89,21,4.2,> 24
CC(C)NC(=O)OCCN(CCOC(=O)NC(C)C)Cc1cc(O)c2c(c1)C(=O)c1cccc(O)c1C2=O,17,27,0.63,27
O=C1c2cccc(O)c2C(=O)c2c(O)cc(CN3CCCC3)cc21,10,2.1,4.8,1.6
COc1cccc2c1C(=O)c1c(OC)cc(CN(CCO)CCO)cc1C2=O,14,490,0.03,> 50
CCN(CC)Cc1cc(O)c2c(c1)C(=O)c1cc(OC)cc(O)c1C2=O,35,3.4,10.3,1.2
CCN(CC)Cc1cc(OC)c2c(c1)C(=O)c1cccc(O)c1C2=O,14,5.2,2.7,12
COc1cc(O)c2c(c1)C(=O)c1cc(CNCCCl)cc(O)c1C2=O,220,9.2,23.9,18
COc1cc(O)c2c(c1)C(=O)c1cc(CNCCO)cc(O)c1C2=O,12,1.6,7.5,0.5
CCN(CC)Cc1cc(OC)c2c(c1)C(=O)c1cc(OC)cc(OC)c1C2=O,4.2,7.9,0.53,6.9
O=C1c2cccc(O)c2C(=O)c2c(O)cc(CNCCO)cc21,15,–,17.4,0.16
CCNCc1cc(OC)c2c(c1)C(=O)c1cc(OC)cc(OC)c1C2=O,13,17,0.76,9.8
COc1cccc2c1C(=O)c1c(OC)cc(C)cc1C2=O,19,–,1.9,28
CN(C)Cc1cc(O)c2c(c1)C(=O)c1cccc(O)c1C2=O,9.3,2.7,3.3,2.2
COc1cc(OC)c2c(c1)C(=O)c1cc(CNCCO)cc(OC)c1C2=O,26,110,0.24,17

Structure (SMILES),ID50 (Nucleic Acid [1]) [µM],IC50 (HL-60) [µM],Ratio (Nucleic Acid [2]),IC50 (L1210) [µM]
O=C1c2cccc(O)c2C(=O)c2c(O)cc(CN3CCCCC3)cc21,63,2.8,22.5,4
CNC(=O)OCCN(CCOC(=O)NC)Cc1cc(OC)c2c(c1)C(=O)c1cccc(OC)c1C2=O,9.4,9.5,0.99,72
COc1cc(O)c2c(c1)C(=O)c1cc(CBr)cc(O)c1C2=O,340,25,13.6,59
COc1cc(O)c2c(c1)C(=O)c1cc(CN(CCCl)CCCl)cc(OC)c1C2=O,5.4,0.52,10.4,3.3
COc1cc(O)c2c(c1)C(=O)c1cc(C(Br)Br)cc(O)c1C2=O,110,0.19,579,0.001
COc1cc(OC)c2c(c1)C(=O)c1cc(CNCCCl)cc(OC)c1C2=O,18,5.8,3.1,32
COc1cc(O)c2c(c1)C(=O)c1cc(C(Br)Br)cc(OC)c1C2=O,23,0.097,237,0.001
O=C1c2cccc(O)c2C(=O)c2c(O)cc(CBr)cc21,16,7.1,2.3,8.6
COc1cc(OC)c2c(c1)C(=O)c1cc(CN(CCCl)CCCl)cc(OC)c1C2=O,8.9,2,4.5,2.7
COc1cc(C(Br)Br)cc2c1C(=O)c1c(O)cccc1C2=O,13,0.06,217,4.2e-05
CCNCc1cc(O)c2c(c1)C(=O)c1cc(OC)cc(O)c1C2=O,13,2.1,6.2,0.72
COc1cc(O)c2c(c1)C(=O)c1cc(CN(CCO)CCO)cc(OC)c1C2=O,9.6,> 500,0.02,8.8
COc1cc(OC)c2c(c1)C(=O)c1cc(C)cc(OC)c1C2=O,21,49,0.43,100
O=C1c2cccc(O)c2C(=O)c2c(O)cc(CN(CCCl)CCCl)cc21,69,0.18,383,–
COc1cc(CBr)cc2c1C(=O)c1c(O)cccc1C2=O,12,7.1,1.7,8.8
COc1cccc2c1C(=O)c1c(OC)cc(CBr)cc1C2=O,11,4.4,2.5,9.2
CNC(=O)OCCN(CCOC(=O)NC)Cc1cc(O)c2c(c1)C(=O)c1cccc(O)c1C2=O,28,210,0.13,> 18
COc1cccc2c1C(=O)c1c(OC)cc(C(Br)Br)cc1C2=O,9,2.1,4.3,0.89
CNC(=O)OCCN(CCOC(=O)NC)Cc1cc(OC)c2c(c1)C(=O)c1cccc(O)c1C2=O,12,12,1,89
CCNCc1cc(O)c2c(c1)C(=O)c1cccc(O)c1C2=O,18,8.7,2.1,0.77
COc1cc(CN(CCCl)CCCl)cc2c1C(=O)c1c(O)cccc1C2=O,15,0.39,38.5,–
O=C1c2cccc(O)c2C(=O)c2c(O)cc(CN(CCO)CCO)cc21,14,3.3,4.2,5.9
CCN(CC)Cc1cc(O)c2c(c1)C(=O)c1cccc(O)c1C2=O,14,1.8,7.8,2.8
COc1cc(OC)c2c(c1)C(=O)c1cc(CN(CCO)CCO)cc(OC)c1C2=O,17,100,0.17,> 27
O=C1c2cccc(O)c2C(=O)c2c(O)cc(Cn3ccnc3)cc21,43,4.8,9,7.4
COc1cc(OC)c2c(c1)C(=O)c1cc(CBr)cc(OC)c1C2=O,12,84,0.14,0.68
COc1cccc2c1C(=O)c1c(OC)cc(CNCCCl)cc1C2=O,19,86,0.22,26
